The values that follow come from ChEMBL document CHEMBL1155242, “Radiolabeled 5-iodo-3'-O-(17beta-succinyl-5alpha-androstan-3-one)-2'-deoxyuridine and its 5'-monophosphate for imaging and therapy of androgen receptor-positive cancers: synthesis and biological evaluation” (J Med Chem, 2009).

The target of data set [1] is Albumin (Homo sapiens, UniProt P02768). Briefly: Binding affinity to human serum albumin at 10 to 20 uCi/mL after 60 mins by size-exclusion HPLC analysis. It is filed as ADME. The settings on record: isolated protein, 1 h. In short, it runs like this:
(§1)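 Radioiodinated compound incubated 60 min with human, rabbit or mouse serum, or with purified human SHBG. Aliquots analysed on a TSK3000 size-exclusion column: 0.1 M potassium phosphate/0.1 M Na2SO4 (1:1, pH 6.8) for 20 min, then 0–40% CH3CN over 20 min, held 30 min, 0.7 mL/min. Protein-bound versus free radioactivity read from the peaks.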

Data set [2] in a line: Stability in rabbit serum assessed as intact compound remaining at 10 to 20 uCi/mL after 60 mins by reversed phase HPLC analysis. It is filed as ADME, cell-free, Oryctolagus cuniculus. The settings on record: read-out: Stability. In short, it runs like this:
(§2)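 After 60 min incubation in human, rabbit or mouse serum, incubation mixtures were extracted. Extracts were run on C18 reverse-phase HPLC with H2O/CH3CN, both with 0.07% TFA: 100% aqueous for 10 min, then 0–95% CH3CN over 30 min, held 20 min. Intact radioactive compound was distinguished from degradation product against nonradioactive reference standards.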

For data set [3], the target named is Albumin (Oryctolagus cuniculus, UniProt P49065). Briefly: Binding affinity to rabbit serum albumin at 10 to 20 uCi/mL after 60 mins by size-exclusion HPLC analysis. It is filed as ADME. The settings on record: isolated protein, 1 h. The gist of the method: as §1
Albumin (Oryctolagus cuniculus, UniProt P49065), sequence (P49065 whole entry): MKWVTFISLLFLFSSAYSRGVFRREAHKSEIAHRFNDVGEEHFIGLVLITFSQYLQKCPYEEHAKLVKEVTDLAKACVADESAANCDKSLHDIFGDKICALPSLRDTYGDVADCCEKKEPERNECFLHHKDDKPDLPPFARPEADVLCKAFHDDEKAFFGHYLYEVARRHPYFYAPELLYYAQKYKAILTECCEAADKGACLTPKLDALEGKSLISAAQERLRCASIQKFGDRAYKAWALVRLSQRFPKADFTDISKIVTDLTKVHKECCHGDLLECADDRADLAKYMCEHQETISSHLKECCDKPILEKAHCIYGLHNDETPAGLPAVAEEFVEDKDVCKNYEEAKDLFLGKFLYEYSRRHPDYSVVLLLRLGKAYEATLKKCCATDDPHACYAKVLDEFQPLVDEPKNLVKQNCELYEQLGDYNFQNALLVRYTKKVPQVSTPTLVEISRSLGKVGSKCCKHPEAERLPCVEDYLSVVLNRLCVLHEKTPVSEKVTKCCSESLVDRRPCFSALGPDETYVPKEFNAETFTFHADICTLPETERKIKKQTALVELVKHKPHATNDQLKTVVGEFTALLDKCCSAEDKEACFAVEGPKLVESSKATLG
Data set [4] addresses T1, Sex hormone-binding globulin (Homo sapiens, UniProt P04278).
T1 sequence (P04278 whole entry): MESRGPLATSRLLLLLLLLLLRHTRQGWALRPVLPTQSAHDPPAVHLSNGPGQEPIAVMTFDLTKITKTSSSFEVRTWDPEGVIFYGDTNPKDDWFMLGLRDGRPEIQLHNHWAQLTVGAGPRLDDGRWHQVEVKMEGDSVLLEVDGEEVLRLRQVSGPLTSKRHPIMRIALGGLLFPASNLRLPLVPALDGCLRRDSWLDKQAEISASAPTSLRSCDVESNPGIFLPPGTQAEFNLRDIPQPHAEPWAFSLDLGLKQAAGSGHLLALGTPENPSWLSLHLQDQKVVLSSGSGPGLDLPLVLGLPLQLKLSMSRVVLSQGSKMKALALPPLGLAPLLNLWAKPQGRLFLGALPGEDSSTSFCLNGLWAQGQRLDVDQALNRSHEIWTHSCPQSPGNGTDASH
Briefly: Binding affinity to human sex hormone binding globulin at 10 to 20 uCi up to 6 hrs by size-exclusion HPLC analysis. The data set is classed as ADME.

Data set [5] addresses T1, Sex hormone-binding globulin. Briefly: Binding affinity to human sex hormone binding globulin at 10 to 20 uCi up to 6 hrs by reversed phase HPLC analysis. It is filed as ADME.
The nature of data set [6]: Stability in human serum assessed as intact compound remaining at 10 to 20 uCi/mL after 60 mins by reversed phase HPLC analysis. The data set is classed as ADME, cell-free. The settings on record: read-out: Stability. The gist of the method:
as §2

Data set [7] can be described thus: Stability in rabbit serum assessed as intact compound remaining at 10 to 20 uCi/mL after 60 mins by size-exclusion HPLC analysis. The data set is classed as ADME, cell-free, Oryctolagus cuniculus. The following applies: read-out: Stability. The gist of the method: as §1
The target of data set [8] is T2, Albumin (Mus musculus, UniProt P07724). Briefly: Binding affinity to mouse serum albumin at 10 to 20 uCi/mL after 60 mins by reversed phase HPLC analysis. It is filed as ADME. The settings on record: isolated protein, 1 h.
T2 sequence (P07724 whole entry): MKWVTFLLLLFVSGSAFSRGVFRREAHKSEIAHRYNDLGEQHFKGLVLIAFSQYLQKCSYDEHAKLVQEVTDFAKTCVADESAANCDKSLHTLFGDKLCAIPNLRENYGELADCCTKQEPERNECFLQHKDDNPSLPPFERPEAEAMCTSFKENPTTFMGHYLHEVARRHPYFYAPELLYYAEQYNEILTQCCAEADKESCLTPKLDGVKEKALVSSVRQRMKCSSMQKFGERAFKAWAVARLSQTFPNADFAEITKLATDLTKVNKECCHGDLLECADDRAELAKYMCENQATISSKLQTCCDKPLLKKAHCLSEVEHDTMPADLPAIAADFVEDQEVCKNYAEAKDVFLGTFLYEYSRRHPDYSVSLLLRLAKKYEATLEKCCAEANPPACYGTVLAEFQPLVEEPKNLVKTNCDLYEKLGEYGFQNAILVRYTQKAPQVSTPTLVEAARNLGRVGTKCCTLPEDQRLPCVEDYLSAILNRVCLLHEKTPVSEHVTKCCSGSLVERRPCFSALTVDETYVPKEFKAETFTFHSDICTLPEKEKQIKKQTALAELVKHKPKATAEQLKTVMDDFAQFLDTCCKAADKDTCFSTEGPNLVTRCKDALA
The target in data set [9] is T2, Albumin. Briefly: Binding affinity to mouse serum albumin at 10 to 20 uCi/mL after 60 mins by size-exclusion HPLC analysis. The settings on record: isolated protein, 1 h. It is filed as ADME. The gist of the method:
as §1

A short description of data set [10]: Stability in human serum assessed as intact compound remaining at 10 to 20 uCi/mL after 60 mins by size-exclusion HPLC analysis. The settings on record: read-out: Stability. It is filed as ADME, cell-free. In short, it runs like this:
as §1

In data set [11] the test system is OVCAR-3. Nature of the data set: Antitumor activity against human OVCAR-3 cells xenografted in athymic NCr mouse administered 12 days after tumor implantation at a escalating dose of 5 uCi, ip of day 1, 20 uCi, ip on day 2, 15 uCi, ip on day 3 measured 5 weeks after implantation. The data set is classed as functional, organism-based. The following applies: tested as the 125I-labelled form.

Data set [12] deals with OVCAR-3. Nature of the data set: Antitumor activity against human OVCAR-3 cells xenografted in athymic NCr mouse at 14 uCi, ip administered 12 days after tumor implantation as single dose measured 5 weeks after implantation. It is filed as functional, organism-based. The following applies: tested as the 125I-labelled form. In short, it runs like this: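 Athymic NCr-nu/nu female mice bearing ip OVCAR-3 implants; compound given ip either as one 14 μCi/mouse dose or as three escalating daily doses of 5, 10 and 15 μCi/mouse (total 30 μCi); tumor response assessed at necropsy.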

Data set [13] can be described thus: Stability in human OVCAR-3 cells expressing androgen receptor assessed as assessed as compound degradation at 0.01 to 5 uCi/mL up to 24 hrs by silica gel instant thin layer chromatography. It is filed as ADME, cell-based. The settings on record: read-out: Activity.
A short description of data set [14]: Stability in human OVCAR-3 cells expressing androgen receptor assessed as half life at 0.01 to 5 uCi/mL by silica gel instant thin layer chromatography. The data set is classed as ADME, cell-based.
Data set [15] is described as follows: Stability in mouse serum assessed as intact compound remaining at 10 to 20 uCi/mL after 60 mins by reversed phase HPLC analysis. The data set is classed as ADME, cell-free. The settings on record: read-out: Stability. In short, it runs like this: as §2
Data set [16] in a line: Stability in mouse serum assessed as intact compound remaining at 10 to 20 uCi/mL after 60 mins by size-exclusion HPLC analysis. The data set is classed as ADME, cell-free. The settings on record: read-out: Stability. The gist of the method:
as §1

Calls of active or inactive are those of the source. No cut-off for these calls is given here.

Albumin (Homo sapiens, UniProt P02768), sequence (P02768 whole entry): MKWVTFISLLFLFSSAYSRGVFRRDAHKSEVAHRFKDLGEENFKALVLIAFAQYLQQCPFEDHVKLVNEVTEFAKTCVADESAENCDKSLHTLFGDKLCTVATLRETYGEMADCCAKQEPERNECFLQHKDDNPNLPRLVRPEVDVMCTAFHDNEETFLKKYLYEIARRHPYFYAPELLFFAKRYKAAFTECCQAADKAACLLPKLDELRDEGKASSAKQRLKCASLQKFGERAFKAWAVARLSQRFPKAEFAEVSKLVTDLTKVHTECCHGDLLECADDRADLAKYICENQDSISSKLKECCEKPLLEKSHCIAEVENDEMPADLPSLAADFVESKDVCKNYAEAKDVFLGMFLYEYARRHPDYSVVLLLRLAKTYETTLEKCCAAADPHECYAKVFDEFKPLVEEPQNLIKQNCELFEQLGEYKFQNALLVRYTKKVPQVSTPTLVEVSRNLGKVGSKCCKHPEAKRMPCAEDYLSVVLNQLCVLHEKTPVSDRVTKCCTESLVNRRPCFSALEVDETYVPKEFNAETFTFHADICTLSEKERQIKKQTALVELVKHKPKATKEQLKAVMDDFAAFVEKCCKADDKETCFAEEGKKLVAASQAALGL

Turning to `O=c1[nH]c(=O)n([C@H]2C[C@H](O)[C@@H](COP(=O)(O)O)O2)cc1[125I]`, the Activity result in data set [1], in data set [3], in [4], in data set [5], in data set [8] and in data set [9] was “Not Active” throughout. Moreover, the remaining at 1 h in data set [2], in data set [6], in [7] and in data set [10] was 30% in each case.
Consider `C[C@]12CCC(=O)C[C@@H]1CC[C@@H]1[C@@H]2CC[C@]2(C)[C@@H](OC(=O)CCC(=O)O[C@H]3C[C@H](n4cc(I)c(=O)[nH]c4=O)O[C@@H]3CO)CC[C@@H]12`, for which the outcome in data set [11] and in data set [12] was inactive.
Consider `C[C@]12CCC(=O)C[C@@H]1CC[C@@H]1[C@@H]2CC[C@]2(C)[C@@H](OC(=O)CCC(=O)O[C@H]3C[C@H](n4cc([123I])c(=O)[nH]c4=O)O[C@@H]3CO)CC[C@@H]12`, for which the metabolised at 24 h in data set [13] was greater than 70%. Further, the half-life in data set [14] is 13.2 h.
Regarding `CCOC(=O)CCC(=O)O[C@H]1C[C@H](n2cc([125I])c(=O)[nH]c2=O)O[C@@H]1CO`, the remaining at 1 h in [15] was less than 2%; in data set [2], less than 2%; in data set [6], greater than 90%; in data set [7], less than 2%; in data set [16] it was less than 2%; in [10], greater than 90%. In addition, the Activity entry in data set [1], in [3], in [4], in [5], in [8] and in data set [9] was “Not Active” each time.
